30 molecules from ChEMBL document CHEMBL4813998, “Structural simplification of evodiamine: Discovery of novel tetrahydro-β-carboline derivatives as potent antitumor agents” (Bioorg Med Chem Lett, 2021) can be followed below.

Experiment [1] in a line: Antiproliferative activity against human HCT116 cells assessed as growth inhibition by CCK8 assay. It is filed as functional, cell-based, Epithelial cell. A general note: Tetrazolium assays rely on reduction of a dye to a coloured formazan, in cell work by metabolically active cells.
Experiment [2] in a line: Antiproliferative activity against human A549 cells assessed as growth inhibition by CCK8 assay. It is filed as functional, cell-based, Epithelial cell.
A short description of experiment [3]: Antiproliferative activity against human MDA-MB-231 cells assessed as growth inhibition by CCK8 assay. In kind it is functional, cell-based, Epithelial cell.
In experiment [4] the target is T1, DNA topoisomerase 1 (Homo sapiens) (UniProt P11387).
T1 sequence (whole entry): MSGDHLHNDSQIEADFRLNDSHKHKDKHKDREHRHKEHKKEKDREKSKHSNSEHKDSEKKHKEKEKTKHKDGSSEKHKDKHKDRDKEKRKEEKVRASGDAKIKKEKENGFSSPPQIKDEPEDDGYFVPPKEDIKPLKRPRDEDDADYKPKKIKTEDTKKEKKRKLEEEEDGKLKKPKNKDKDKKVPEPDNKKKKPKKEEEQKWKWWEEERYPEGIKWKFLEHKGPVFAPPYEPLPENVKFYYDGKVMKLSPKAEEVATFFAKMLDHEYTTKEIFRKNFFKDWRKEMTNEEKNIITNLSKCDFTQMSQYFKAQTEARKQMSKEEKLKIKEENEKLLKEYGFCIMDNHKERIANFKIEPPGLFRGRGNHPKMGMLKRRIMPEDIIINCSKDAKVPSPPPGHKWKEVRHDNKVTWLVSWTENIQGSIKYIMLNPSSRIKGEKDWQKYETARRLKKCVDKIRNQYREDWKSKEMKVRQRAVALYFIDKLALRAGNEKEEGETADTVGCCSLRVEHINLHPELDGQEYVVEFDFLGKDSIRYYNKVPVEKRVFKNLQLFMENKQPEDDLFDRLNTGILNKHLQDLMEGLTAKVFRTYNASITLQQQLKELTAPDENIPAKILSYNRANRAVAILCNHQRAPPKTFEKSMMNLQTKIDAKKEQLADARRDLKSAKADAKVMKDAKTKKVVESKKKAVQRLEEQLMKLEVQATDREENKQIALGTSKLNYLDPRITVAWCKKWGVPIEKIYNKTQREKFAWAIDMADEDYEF
Nature of the experiment: Inhibition of TOP1 (unknown origin) assessed as decrease in relaxation of supercoiled DNA using supercoiled plasmid DNA at 500 uM relative to camptothecin. The method, boiled down:
(§1)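 Top1-mediated relaxation of supercoiled DNA was tested with compounds at 500 μM and 100 μM. Camptothecin served as the positive control.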

For experiment [5], the target named is DNA topoisomerase 2-alpha (Homo sapiens) (UniProt P11388). Nature of the experiment: Inhibition of TOP2 (unknown origin) assessed as fractured DNA fragments using supercoiled plasmid DNA at 250 uM. The method, boiled down: (§2)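 Purified Top2 was incubated with DNA and compounds at 250 μM and 100 μM. The read-out was the appearance of fractured DNA fragments, with etoposide as the positive control.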

The target is the same in experiment [6]. Nature of the experiment: Inhibition of TOP2 (unknown origin) assessed as fractured DNA fragments using supercoiled plasmid DNA at 100 uM relative to etoposide. The method, boiled down:
as §2

The target is the same in experiment [7]. Nature of the experiment: Inhibition of TOP2 (unknown origin) assessed as fractured DNA fragments using supercoiled plasmid DNA at 50 uM relative to etoposide.
In experiment [8] the target is T1, DNA topoisomerase 1 (Homo sapiens). The experiment can be described thus: Inhibition of TOP1 (unknown origin) assessed as decrease in relaxation of supercoiled DNA using supercoiled plasmid DNA at 100 uM relative to camptothecin. The procedure, abridged: as §1

SMILES strings stand for the structures. Calls of active or inactive are those of the source. No cut-off for these calls is given here.

Sequence of DNA topoisomerase 2-alpha (Homo sapiens) (P11388 whole entry, the tested form may be a part): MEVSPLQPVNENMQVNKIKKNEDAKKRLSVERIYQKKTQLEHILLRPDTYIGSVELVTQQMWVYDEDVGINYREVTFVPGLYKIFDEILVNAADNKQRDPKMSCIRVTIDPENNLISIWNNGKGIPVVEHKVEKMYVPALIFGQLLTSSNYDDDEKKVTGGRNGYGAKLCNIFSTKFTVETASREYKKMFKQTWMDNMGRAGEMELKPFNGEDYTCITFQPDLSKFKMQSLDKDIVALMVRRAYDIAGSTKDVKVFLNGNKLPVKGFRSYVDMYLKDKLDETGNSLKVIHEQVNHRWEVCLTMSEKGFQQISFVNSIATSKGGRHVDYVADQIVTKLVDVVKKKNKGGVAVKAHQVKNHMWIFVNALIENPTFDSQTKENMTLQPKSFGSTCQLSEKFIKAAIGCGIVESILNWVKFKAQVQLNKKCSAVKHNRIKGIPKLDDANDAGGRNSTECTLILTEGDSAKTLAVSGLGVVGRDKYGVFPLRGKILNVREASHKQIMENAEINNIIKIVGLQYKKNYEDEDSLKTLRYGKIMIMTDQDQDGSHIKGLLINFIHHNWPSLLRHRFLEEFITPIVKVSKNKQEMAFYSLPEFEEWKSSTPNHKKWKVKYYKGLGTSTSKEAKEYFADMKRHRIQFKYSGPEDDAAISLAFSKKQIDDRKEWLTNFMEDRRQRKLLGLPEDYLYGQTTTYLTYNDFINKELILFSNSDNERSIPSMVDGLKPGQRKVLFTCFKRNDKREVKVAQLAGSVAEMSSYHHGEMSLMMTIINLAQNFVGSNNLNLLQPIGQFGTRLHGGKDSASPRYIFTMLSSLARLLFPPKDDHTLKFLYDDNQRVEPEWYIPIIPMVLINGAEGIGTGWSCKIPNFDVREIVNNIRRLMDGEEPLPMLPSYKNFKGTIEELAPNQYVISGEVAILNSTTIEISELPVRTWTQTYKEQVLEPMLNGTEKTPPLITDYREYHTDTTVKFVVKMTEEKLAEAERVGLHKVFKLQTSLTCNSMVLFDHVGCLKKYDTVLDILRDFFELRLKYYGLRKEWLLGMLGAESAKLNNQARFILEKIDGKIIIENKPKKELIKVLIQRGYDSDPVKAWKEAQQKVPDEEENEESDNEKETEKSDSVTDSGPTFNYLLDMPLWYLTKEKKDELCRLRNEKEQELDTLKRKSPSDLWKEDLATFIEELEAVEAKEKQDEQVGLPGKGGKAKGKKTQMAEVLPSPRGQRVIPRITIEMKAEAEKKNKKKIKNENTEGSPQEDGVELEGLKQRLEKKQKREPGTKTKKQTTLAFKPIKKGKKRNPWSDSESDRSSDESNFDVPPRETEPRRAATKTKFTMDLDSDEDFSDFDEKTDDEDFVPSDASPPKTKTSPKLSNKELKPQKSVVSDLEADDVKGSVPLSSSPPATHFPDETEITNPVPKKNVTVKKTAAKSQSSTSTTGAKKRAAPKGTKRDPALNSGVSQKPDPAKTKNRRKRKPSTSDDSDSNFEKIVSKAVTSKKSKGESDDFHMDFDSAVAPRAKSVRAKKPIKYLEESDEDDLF

Broadly, the IC50 is the concentration that inhibits the measured activity by half. For `COc1ccc2[nH]c3c(c2c1)CCN(C(=O)CCc1ccccc1)C3c1ccc(Cl)c(Cl)c1` (single isomer, unassigned; (-)), the IC50 in experiment [1] (epithelial cell) was 17.7 µM; in experiment [2] (epithelial cell), 16.1 µM; in experiment [3] (epithelial cell), greater than 50 µM.

As for `O=C(c1ccccc1)N1CCc2c([nH]c3ccc(O)cc23)C1c1ccccc1` (centres undefined), the IC50 in experiment [1] (Homo sapiens, Epithelial cell) was 20.9 µM; in experiment [2] (Homo sapiens, Epithelial cell) it was 19.3 µM; in experiment [3] (Homo sapiens, Epithelial cell) it was greater than 100 µM.

For the molecule `COc1cccc(C(=O)N2CCc3c([nH]c4ccc(OC)cc34)C2c2ccccc2)c1` (centres undefined), the IC50 in experiment [1] (Homo sapiens, Epithelial cell) amounted to 5.13 µM; in experiment [2] (Homo sapiens, Epithelial cell), 12 µM; in experiment [3] (Homo sapiens, Epithelial cell), 3.01 µM.

In the case of `COc1ccc2[nH]c3c(c2c1)CCN(C(=O)c1ccc([N+](=O)[O-])cc1)C3c1ccccc1` (centres undefined), the IC50 in experiment [1] (Homo sapiens, Epithelial cell) was determined as 58.1 µM; in experiment [2] (Homo sapiens, Epithelial cell), 25.5 µM; in experiment [3] (Homo sapiens, Epithelial cell), 6.18 µM.

For the molecule `COc1ccc2[nH]c3c(c2c1)CCN(C(=O)CCc1ccccc1)C3c1ccc(Cl)c(Cl)c1` (single isomer, unassigned; (+)), the values for the IC50 in experiment [1] (epithelial cell), in experiment [2] (epithelial cell) and in experiment [3] (epithelial cell) were 0.13 µM, 0.65 µM and 0.042 µM, respectively.

For `O=C(c1ccccc1)N1CCc2c([nH]c3ccccc23)C1c1ccccc1` (centres undefined), the IC50 in experiment [1] (Homo sapiens, Epithelial cell) is 57.9 µM; in experiment [2] (Homo sapiens, Epithelial cell) it was greater than 100 µM; in experiment [3] (Homo sapiens, Epithelial cell) it was 51.2 µM.

For `COc1ccc2[nH]c3c(c2c1)CCN(C(=O)c1ccccc1)C3c1ccc(Br)cc1` (centres undefined), the IC50 in experiment [1] (Homo sapiens, Epithelial cell) turned out to be 3.62 µM; in experiment [2] (Homo sapiens, Epithelial cell) it was 2.09 µM; in experiment [3] (Homo sapiens, Epithelial cell), 18.8 µM.

Turning to `O=C(c1ccccc1)N1CCc2c([nH]c3ccccc23)C1`, the IC50 in experiment [1] (Homo sapiens, Epithelial cell) is 21.4 µM; in experiment [2] (Homo sapiens, Epithelial cell) it was greater than 100 µM; in experiment [3] (Homo sapiens, Epithelial cell) it was 45.4 µM.

With `COc1ccc(C(=O)N2CCc3c([nH]c4ccc(OC)cc34)C2c2ccc(Cl)c(Cl)c2)cc1` (centres undefined), the IC50 turned out to be 4.28 µM in experiment [1] (Homo sapiens, Epithelial cell); 44.6 µM in experiment [2] (Homo sapiens, Epithelial cell); 1.08 µM in experiment [3] (Homo sapiens, Epithelial cell).

On to `COc1ccc2[nH]c3c(c2c1)CCN(C(=O)c1ccccc1)C3c1ccc(C)cc1` (centres undefined), for which the IC50 was 6.45 µM in experiment [1] (Homo sapiens, Epithelial cell); 17.4 µM in experiment [2] (Homo sapiens, Epithelial cell); 22.2 µM in experiment [3] (Homo sapiens, Epithelial cell).

On to `CC[C@@]1(O)C(=O)OCc2c1cc1n(c2=O)Cc2cc3ccccc3nc2-1` [CAMPTOTHECIN], for which the IC50 is 0.01 µM in experiment [1] (Homo sapiens, Epithelial cell); 0.045 µM in experiment [2] (Homo sapiens, Epithelial cell); 0.075 µM in experiment [3] (Homo sapiens, Epithelial cell).

On to `COc1ccc2[nH]c3c(c2c1)CCN(C(=O)CCc1ccc(F)cc1)C3c1ccccc1` (centres undefined), for which the IC50 amounted to 0.72 µM in experiment [1] (Homo sapiens, Epithelial cell); 3.8 µM in experiment [2] (Homo sapiens, Epithelial cell); 0.34 µM in experiment [3] (Homo sapiens, Epithelial cell). Also, the inhibition entry in experiment [4], in experiment [5], in experiment [6] and in experiment [7] was “Active” each time.

In the case of `COc1ccc2[nH]c3c(c2c1)CCN(C(=O)c1ccccc1)C3c1ccc(Cl)c(Cl)c1` (centres undefined), the IC50 came out at 0.54 µM in experiment [1] (Homo sapiens, Epithelial cell); 1.66 µM in experiment [2] (Homo sapiens, Epithelial cell); 0.59 µM in experiment [3] (Homo sapiens, Epithelial cell). The inhibition entry in experiment [4], in experiment [8], in experiment [5], in experiment [6] and in experiment [7] was “Active” each time.

`COc1cccc(C(=O)N2CCc3c([nH]c4ccc(OC)cc34)C2c2ccc(Cl)c(Cl)c2)c1` (centres undefined): the IC50 is 1.97 µM in experiment [1] (Homo sapiens, Epithelial cell); 13.6 µM in experiment [2] (Homo sapiens, Epithelial cell); 0.68 µM in experiment [3] (Homo sapiens, Epithelial cell).

In the case of `COc1ccc2[nH]c3c(c2c1)CCN(C(=O)c1ccc(Cl)cc1)C3c1ccccc1` (centres undefined), the IC50 in experiment [1] (Homo sapiens, Epithelial cell) came to 5.56 µM; in experiment [2] (Homo sapiens, Epithelial cell), 2.15 µM; in experiment [3] (Homo sapiens, Epithelial cell) it was 1.11 µM.

Take `COc1ccc2[nH]c3c(c2c1)CCN(C(=O)c1ccccc1)C3c1ccccc1` (centres undefined): the IC50 in experiment [1] (Homo sapiens, Epithelial cell) was 2.53 µM; in experiment [2] (Homo sapiens, Epithelial cell) it was 5.29 µM; in experiment [3] (Homo sapiens, Epithelial cell), 1.48 µM.

As to `COc1ccc2[nH]c3c(c2c1)CCN(C(=O)c1ccccc1)C3c1ccccc1Cl` (centres undefined), the half-maximal inhibitory concentration (IC50) in experiment [1] (Homo sapiens, Epithelial cell) was 6.73 µM; in experiment [2] (Homo sapiens, Epithelial cell), 27.2 µM; in experiment [3] (Homo sapiens, Epithelial cell) it was greater than 100 µM.

Consider `COc1ccc2[nH]c3c(c2c1)CCN(C(=O)c1ccccc1)C3c1ccc(F)c(F)c1` (centres undefined), for which the 50% inhibitory concentration (IC50) is 2.65 µM in experiment [1] (Homo sapiens, Epithelial cell); 30.2 µM in experiment [2] (Homo sapiens, Epithelial cell); 31 µM in experiment [3] (Homo sapiens, Epithelial cell).

Take `O=C(c1cccc(F)c1)N1CCc2c([nH]c3ccccc23)C1c1ccccc1` (centres undefined): the IC50 in experiment [1] (Homo sapiens, Epithelial cell) was 32.5 µM; in experiment [2] (Homo sapiens, Epithelial cell) it was greater than 100 µM; in experiment [3] (Homo sapiens, Epithelial cell), 57.6 µM.

On to `COc1ccc2[nH]c3c(c2c1)CCN(C(=O)CCc1ccccc1)C3c1ccccc1` (centres undefined), for which the IC50 in experiment [1] (Homo sapiens, Epithelial cell) worked out at 0.36 µM; in experiment [2] (Homo sapiens, Epithelial cell), 7.91 µM; in experiment [3] (Homo sapiens, Epithelial cell), 0.57 µM. For the same molecule, the inhibition result in experiment [4], in experiment [8], in experiment [5], in experiment [6] and in experiment [7] was “Active” in each case.

Regarding `COc1ccc(C(=O)N2CCc3c([nH]c4ccc(OC)cc34)C2c2ccccc2)cc1` (centres undefined), the IC50 in experiment [1] (Homo sapiens, Epithelial cell) came to 6.14 µM; in experiment [2] (Homo sapiens, Epithelial cell), 11.8 µM; in experiment [3] (Homo sapiens, Epithelial cell), 2.81 µM.

As to `CC(C)C1c2[nH]c3ccccc3c2CCN1C(=O)c1ccccc1` (centres undefined), the IC50 in experiment [1] (Homo sapiens, Epithelial cell) is greater than 100 µM; in experiment [2] (Homo sapiens, Epithelial cell) it was greater than 100 µM; in experiment [3] (Homo sapiens, Epithelial cell), greater than 100 µM.

Take `CN1c2ccccc2C(=O)N2CCc3c([nH]c4ccccc34)[C@H]21`: the IC50 in experiment [1] (Homo sapiens, Epithelial cell) is 19.6 µM; in experiment [2] (Homo sapiens, Epithelial cell), greater than 100 µM; in experiment [3] (Homo sapiens, Epithelial cell), 49 µM.

For `COc1ccc2[nH]c3c(c2c1)CCN(C(=O)c1ccc(F)cc1)C3c1ccccc1` (centres undefined), the IC50 was 1.73 µM in experiment [1] (Homo sapiens, Epithelial cell); 12.7 µM in experiment [2] (Homo sapiens, Epithelial cell); 1.24 µM in experiment [3] (Homo sapiens, Epithelial cell).

As to `COc1ccc2[nH]c3c(c2c1)CCN(C(=O)CCc1ccccc1F)C3c1ccccc1` (centres undefined), the IC50 in experiment [1] (Homo sapiens, Epithelial cell) turned out to be 7.76 µM; in experiment [2] (Homo sapiens, Epithelial cell), 2.45 µM; in experiment [3] (Homo sapiens, Epithelial cell), 0.27 µM.

For `COc1ccc2[nH]c3c(c2c1)CCN(C(=O)c1ccc(F)cc1)C3c1ccc(Cl)c(Cl)c1` (centres undefined), the IC50 in experiment [1] (Homo sapiens, Epithelial cell) came out at 0.49 µM; in experiment [2] (Homo sapiens, Epithelial cell), 14.1 µM; in experiment [3] (Homo sapiens, Epithelial cell) it was 0.29 µM. Also, the inhibition result in experiment [4], in experiment [8], in experiment [5], in experiment [6] and in experiment [7] was “Active” each time.

With `COc1cc([C@@H]2c3cc4c(cc3[C@@H](O[C@@H]3O[C@@H]5CO[C@@H](C)O[C@H]5[C@H](O)[C@H]3O)[C@H]3COC(=O)[C@H]23)OCO4)cc(OC)c1O`, the inhibition result in experiment [5], in experiment [6] and in experiment [7] was “Active” each time.

As to `COc1ccc2[nH]c3c(c2c1)CCN(C(=O)c1ccccc1F)C3c1ccccc1` (centres undefined), the IC50 was found to be 6.18 µM in experiment [1] (Homo sapiens, Epithelial cell); 18.7 µM in experiment [2] (Homo sapiens, Epithelial cell); 62.4 µM in experiment [3] (Homo sapiens, Epithelial cell).

Turning to `COc1ccc2[nH]c3c(c2c1)CCN(C(=O)c1cccc(F)c1)C3c1ccccc1` (centres undefined), the IC50 worked out at 4.8 µM in experiment [1] (Homo sapiens, Epithelial cell); 9.27 µM in experiment [2] (Homo sapiens, Epithelial cell); 3.28 µM in experiment [3] (Homo sapiens, Epithelial cell).

For the molecule `COc1ccc2[nH]c3c(c2c1)CCN(C(=O)c1ccccc1)C3c1cccc(Br)c1` (centres undefined), the IC50 came to 3.24 µM in experiment [1] (Homo sapiens, Epithelial cell); 11.9 µM in experiment [2] (Homo sapiens, Epithelial cell); 40.8 µM in experiment [3] (Homo sapiens, Epithelial cell).
